Experimental data from publication PMC2788151 (Journal of immunology (Baltimore, Md. : 1950), 2009).
Non-standard residues stand in square brackets, D forms with d. Residues, ends and D or L forms follow the SMILES beside them. No end group written: not given here. *: point of attachment. Biotin = O=C1N[C@H]2[C@H](CS[C@H]2CCCCC(=O)*)N1; pY = N[C@@H](Cc1ccc(OP(=O)(O)O)cc1)C(=O)O

What was measured:
[1] = target: CD200R pY3 peptide (human); experiment: SPR
[2] = target: CD200R pY1,2 peptide (human); experiment: SPR
Chain of CD200R pY1,2 peptide (human) (Q8TD46 309-329): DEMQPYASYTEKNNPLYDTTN

[3] = target: CD200R pY1,3 peptide (human); experiment: SPR
[4] = target: CD200R pY1 peptide (human); experiment: SPR
[5] = target: T1, Recombinant human Dok1 PTB domain (amino acids 140–268) (Homo sapiens, UniProt Q99704); format: binding
T1 sequence (Q99704 140-268): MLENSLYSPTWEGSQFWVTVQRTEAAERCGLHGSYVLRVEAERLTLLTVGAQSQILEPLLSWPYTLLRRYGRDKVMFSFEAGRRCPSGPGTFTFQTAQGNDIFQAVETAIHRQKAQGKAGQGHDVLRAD
How it was run: (§1)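 On a BIAcore 3000, ~4000 RU streptavidin was amine-coupled to CM5 chips at 25°C, then 50–150 RU biotinylated human phosphotyrosine peptides (CD200R tail, singly or doubly phosphorylated) were captured. Increasing concentrations of monomeric recombinant soluble PTB domain were passed over at 37°C to reach equilibrium binding. Signal from non-phosphorylated-peptide or streptavidin-only flow cells was subtracted, and the data were fitted to hyperbolas.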

[6] = target: T2, Recombinant human Dok2 PTB domain (amino acids 133–259) (Homo sapiens, UniProt O60496); format: binding
T2 sequence (O60496 133-259): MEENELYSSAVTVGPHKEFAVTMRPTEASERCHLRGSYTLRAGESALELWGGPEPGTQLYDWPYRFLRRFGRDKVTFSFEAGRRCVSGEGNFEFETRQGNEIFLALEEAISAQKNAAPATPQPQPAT
How it was run: as §1

[7] = target: T3, Recombinant human Dok1 PTB domain (amino acids 140-268) (human, UniProt Q99704 140-268); experiment: SPR
T3 sequence (looked up): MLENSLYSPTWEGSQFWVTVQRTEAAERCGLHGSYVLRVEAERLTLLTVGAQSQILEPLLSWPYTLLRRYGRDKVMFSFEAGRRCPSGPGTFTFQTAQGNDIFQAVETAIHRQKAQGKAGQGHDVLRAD

[8] = target: T4, Recombinant human Dok2 PTB domain (amino acids 133-259) (human, UniProt O60496 133-259); experiment: SPR
T4 sequence (looked up): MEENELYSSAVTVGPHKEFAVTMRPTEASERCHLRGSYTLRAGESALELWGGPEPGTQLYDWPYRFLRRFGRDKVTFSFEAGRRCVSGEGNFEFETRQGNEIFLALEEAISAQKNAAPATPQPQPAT

With “Recombinant human Dok1 PTB domain (amino acids 140-268) (from UniProt Q99704 140-268) (domain or fragment)” as the molecule, how does the Kd [1] read?
The Kd was 7.3 µM.

What about the Kd [2] of the same molecule?
Its Kd is 8.4 µM.

What about the Kd [3] of the same molecule?
The Kd was 6.2 µM.

What about the Kd [4] of the same molecule?
The Kd was 14 µM.

Which results are given for “Recombinant human Dok2 PTB domain (amino acids 133-259) (from UniProt O60496 133-259) (domain or fragment)”?
Kd [1]: 1.4 µM; Kd [3]: 0.6 µM

With `CSCC[C@H](NC(=O)[C@H](CCC(=O)O)NC(=O)[C@H](CC(=O)O)NC(=O)CCCC[C@@H]1SC[C@@H]2NC(=O)N[C@@H]21)C(=O)N[C@@H](CCC(N)=O)C(=O)N1CCC[C@H]1C(=O)N[C@@H](Cc1ccc(OP(=O)(O)O)cc1)C(=O)N[C@@H](C)C(=O)N[C@@H](CO)C(=O)N[C@@H](Cc1ccc(OP(=O)(O)O)cc1)C(=O)N[C@H](C(=O)N[C@@H](CCC(=O)O)C(=O)N[C@@H](CCCCN)C(=O)N[C@@H](CC(N)=O)C(=O)N[C@@H](CC(N)=O)C(=O)N1CCC[C@H]1C(=O)N[C@@H](CC(C)C)C(=O)N[C@@H](Cc1ccc(O)cc1)C(=O)N[C@@H](CC(=O)O)C(=O)N[C@H](C(=O)N[C@H](C(=O)N[C@@H](CC(N)=O)C(=O)O)[C@@H](C)O)[C@@H](C)O)[C@@H](C)O` [CD200R pY1,2] (Biotin-DEMQP[pY]AS[pY]TEKNNPLYDTTN-OH) as the molecule, how does the Kd [5] read?
The Kd was 8.4 µM.

For `CSCC[C@H](NC(=O)[C@H](CCC(=O)O)NC(=O)[C@H](CC(=O)O)NC(=O)CCCC[C@@H]1SC[C@@H]2NC(=O)N[C@@H]21)C(=O)N[C@@H](CCC(N)=O)C(=O)N1CCC[C@H]1C(=O)N[C@@H](Cc1ccc(OP(=O)(O)O)cc1)C(=O)N[C@@H](C)C(=O)N[C@@H](CO)C(=O)N[C@@H](Cc1ccc(O)cc1)C(=O)N[C@H](C(=O)N[C@@H](CCC(=O)O)C(=O)N[C@@H](CCCCN)C(=O)N[C@@H](CC(N)=O)C(=O)N[C@@H](CC(N)=O)C(=O)N1CCC[C@H]1C(=O)N[C@@H](CC(C)C)C(=O)N[C@@H](Cc1ccc(O)cc1)C(=O)N[C@@H](CC(=O)O)C(=O)N[C@H](C(=O)N[C@H](C(=O)N[C@@H](CC(N)=O)C(=O)O)[C@@H](C)O)[C@@H](C)O)[C@@H](C)O` [CD200R pY1] (Biotin-DEMQP[pY]ASYTEKNNPLYDTTN-OH), which Kd [5] is on record?
The Kd was 14 µM.

For `CC[C@H](C)[C@H](NC(=O)[C@H](CCC(=O)O)NC(=O)[C@@H](NC(=O)CCCC[C@@H]1SC[C@@H]2NC(=O)N[C@@H]21)[C@@H](C)O)C(=O)N[C@H](C(=O)N[C@@H](CC(N)=O)C(=O)N1CCC[C@H]1C(=O)N[C@@H](CC(N)=O)C(=O)N[C@@H](Cc1ccc(OP(=O)(O)O)cc1)C(=O)N[C@@H](CCSC)C(=O)NCC(=O)N[C@H](C(=O)NCC(=O)N1CCC[C@H]1C(=O)O)C(C)C)[C@@H](C)CC` [SHIP pY917] (Biotin-TEIINPN[pY]MGVGP-OH), which Kd [5] is on record?
Its Kd is 13 µM.

How did the Kd [5] turn out when `CSCC[C@H](NC(=O)[C@H](CCC(=O)O)NC(=O)[C@H](CC(=O)O)NC(=O)CCCC[C@@H]1SC[C@@H]2NC(=O)N[C@@H]21)C(=O)N[C@@H](CCC(N)=O)C(=O)N1CCC[C@H]1C(=O)N[C@@H](Cc1ccc(O)cc1)C(=O)N[C@@H](C)C(=O)N[C@@H](CO)C(=O)N[C@@H](Cc1ccc(O)cc1)C(=O)N[C@H](C(=O)N[C@@H](CCC(=O)O)C(=O)N[C@@H](CCCCN)C(=O)N[C@@H](CC(N)=O)C(=O)N[C@@H](CC(N)=O)C(=O)N1CCC[C@H]1C(=O)N[C@@H](CC(C)C)C(=O)N[C@@H](Cc1ccc(OP(=O)(O)O)cc1)C(=O)N[C@@H](CC(=O)O)C(=O)N[C@H](C(=O)N[C@H](C(=O)N[C@@H](CC(N)=O)C(=O)O)[C@@H](C)O)[C@@H](C)O)[C@@H](C)O` [CD200R pY3] (Biotin-DEMQPYASYTEKNNPL[pY]DTTN-OH) was run?
The Kd was 7.3 µM.

What about the Kd [6] of the same molecule?
The Kd was 1.4 µM.

Which Kd [5] does the source give for `CSCC[C@H](NC(=O)[C@H](CCC(=O)O)NC(=O)CCCC[C@@H]1SC[C@@H]2NC(=O)N[C@@H]21)C(=O)N[C@@H](Cc1ccccc1)C(=O)N[C@@H](CCC(=O)O)C(=O)N[C@@H](CC(N)=O)C(=O)N1CCC[C@H]1C(=O)N[C@@H](CC(C)C)C(=O)N[C@@H](Cc1ccc(OP(=O)(O)O)cc1)C(=O)NCC(=O)N[C@@H](CO)C(=O)N[C@@H](CC(C)C)C(=O)N[C@@H](CO)C(=O)N[C@@H](CO)C(=O)O` [SHIP pY1022] (Biotin-EMFENPL[pY]GSLSS-OH) here?
The Kd was 13 µM.

Which results are given for `CSCC[C@H](NC(=O)[C@H](CCC(=O)O)NC(=O)[C@H](CC(=O)O)NC(=O)CCCC[C@@H]1SC[C@@H]2NC(=O)N[C@@H]21)C(=O)N[C@@H](CCC(N)=O)C(=O)N1CCC[C@H]1C(=O)N[C@@H](Cc1ccc(OP(=O)(O)O)cc1)C(=O)N[C@@H](C)C(=O)N[C@@H](CO)C(=O)N[C@@H](Cc1ccc(O)cc1)C(=O)N[C@H](C(=O)N[C@@H](CCC(=O)O)C(=O)N[C@@H](CCCCN)C(=O)N[C@@H](CC(N)=O)C(=O)N[C@@H](CC(N)=O)C(=O)N1CCC[C@H]1C(=O)N[C@@H](CC(C)C)C(=O)N[C@@H](Cc1ccc(OP(=O)(O)O)cc1)C(=O)N[C@@H](CC(=O)O)C(=O)N[C@H](C(=O)N[C@H](C(=O)N[C@@H](CC(N)=O)C(=O)O)[C@@H](C)O)[C@@H](C)O)[C@@H](C)O` [CD200R pY1,3] (Biotin-DEMQP[pY]ASYTEKNNPL[pY]DTTN-OH)?
Kd [5]: 6.2 µM; Kd [6]: 0.6 µM

Biotin-EMLENSL[pY]SPTW [Dok1 pY146 peptide] was tested. Which Kd [7] did it give?
Its Kd is 6.9 µM.

For Biotin-TEIINPN[pY]MGVGP [SHIP pY917 peptide], which Kd [8] is on record?
The Kd was greater than 30 µM.

With Biotin-CMEENEL[pY]SSAV [Dok2 pY139 peptide] as the molecule, how does the Kd [7] read?
The Kd was 3.3 µM.
